Test results reported in ChEMBL document CHEMBL3232915, “Discovery, optimization, and characterization of novel D2 dopamine receptor selective antagonists” (J Med Chem, 2014).

Tests used:
[1] = molecular target: T1, D(2) dopamine receptor (Homo sapiens, UniProt P14416); assay: Antagonist activity at D2 receptor (unknown origin) expressed in Flp-In TREx 293 cells coexpressing chimeric Gqi5 protein assessed as calcium accumulation by Fluo-8AM dye based fluorescence analysis; format: functional, cell-based
[2] = molecular target: T1, D(2) dopamine receptor; assay: Antagonist activity at ProLink-tagged D2 receptor (unknown origin) expressed in CHO cells assessed as inhibition of dopamine-stimulated beta-arrestin binding treated for 90 mins prior to dopamine challenge by PathHunter DiscoveRx assay; format: cell-based
[3] = molecular target: T2, D(3) dopamine receptor (Homo sapiens, UniProt P35462); assay: Antagonist activity at ProLink-tagged D3 receptor (unknown origin) expressed in CHO cells assessed as inhibition of dopamine-stimulated beta-arrestin binding treated for 90 mins prior to dopamine challenge by PathHunter DiscoveRx assay; format: cell-based
[4] = test system: CHO; assay: Ratio of AC50 for ProLink-tagged D3 receptor (unknown origin) expressed in CHO cells to AC50 for ProLink-tagged D2 receptor (unknown origin) expressed in CHO cells by beta-arrestin assay; format: cell-based; conditions: Homo sapiens
[5] = molecular target: T1, D(2) dopamine receptor; assay: Displacement of [3H]methylspiperone from human D2L receptor expressed in HEK cell membrane after 90 mins by scintillation counting analysis; format: cell membranes, HEK293
[6] = molecular target: T2, D(3) dopamine receptor; assay: Displacement of [3H]methylspiperone from human D3 receptor expressed in HEK293 cell membrane after 90 mins by scintillation counting analysis; format: cell membranes
[7] = test system: HEK293; assay: Ratio of Ki for human D3 receptor expressed in HEK293 cell membrane to Ki for human D2L receptor expressed in HEK cell membrane; format: cell-based
How it was run: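 Competition binding with [3H]methylspiperone on membranes from stable HEK cells. […] Incubation 90 min at room temperature in EBSS with sodium metabisulfite, nonspecific binding with 4 µM (+)-butaclamol, then GF/C filtration and scintillation counting. Ki from IC50 via Cheng–Prusoff.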

T2 sequence (P35462 whole entry): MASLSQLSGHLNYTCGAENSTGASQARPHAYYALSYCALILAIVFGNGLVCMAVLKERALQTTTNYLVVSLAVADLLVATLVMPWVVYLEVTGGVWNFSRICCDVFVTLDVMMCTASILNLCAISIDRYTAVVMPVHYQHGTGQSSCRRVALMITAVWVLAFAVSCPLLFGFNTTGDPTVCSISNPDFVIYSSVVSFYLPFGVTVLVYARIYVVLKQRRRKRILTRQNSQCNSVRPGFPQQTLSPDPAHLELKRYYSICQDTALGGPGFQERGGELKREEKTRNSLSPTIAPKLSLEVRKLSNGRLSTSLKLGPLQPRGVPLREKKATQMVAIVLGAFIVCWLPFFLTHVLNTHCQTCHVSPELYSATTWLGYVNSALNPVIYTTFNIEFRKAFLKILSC
T1 sequence (P14416 whole entry): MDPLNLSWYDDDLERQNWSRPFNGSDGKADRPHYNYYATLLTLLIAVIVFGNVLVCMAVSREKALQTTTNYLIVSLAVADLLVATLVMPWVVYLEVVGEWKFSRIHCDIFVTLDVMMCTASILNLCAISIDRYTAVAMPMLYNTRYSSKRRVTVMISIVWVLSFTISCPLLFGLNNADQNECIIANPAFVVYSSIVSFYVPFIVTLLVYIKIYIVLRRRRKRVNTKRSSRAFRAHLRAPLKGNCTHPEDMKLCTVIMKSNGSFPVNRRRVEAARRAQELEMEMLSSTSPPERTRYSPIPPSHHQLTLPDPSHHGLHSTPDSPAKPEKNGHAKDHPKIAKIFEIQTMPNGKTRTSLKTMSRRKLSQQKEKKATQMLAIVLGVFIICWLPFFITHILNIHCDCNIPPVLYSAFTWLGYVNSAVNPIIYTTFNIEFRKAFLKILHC

Row | SMILES | AC50 [1] | other results
1 | CCN(Cc1ccccc1)C(=O)c1ccc2c(c1)N(CC)C(=O)c1ccccc1[S+]2[O-] (racemic) | 56000 nM | 
2 | COc1ccc(CNC(=O)c2ccc3c(c2)C(=O)c2ccccc2C3=O)cc1 | > 77000 nM | 
3 | CCN1C(=O)c2ccccc2[S+]([O-])c2ccc(C(=O)NCc3ccc(C#N)cc3)cc21 (racemic) | 141 nM | 
4 | COc1ccc(CNC(=O)c2cccc(N3C(=O)c4ccccc4C3=O)c2)cc1 | > 77000 nM | 
5 | CCN1C(=O)c2ccccc2[S+]([O-])c2ccc(C(=O)NCCc3ccc(OC)cc3)cc21 (racemic) | 353 nM | 
6 | CCN1C(=O)c2ccccc2[S+]([O-])c2ccc(C(=O)NCc3ccc(C(F)(F)F)cc3)cc21 (racemic) | 141 nM | 
7 | CCN1C(=O)c2ccccc2[S+]([O-])c2ccc(C(=O)NCc3cc(OC)c(OC)c(OC)c3)cc21 (racemic) | 1770 nM | 
8 | CCN1C(=O)c2ccccc2[S+]([O-])c2ccc(C(=O)NCc3cccc(OC)c3)cc21 (racemic) | 112 nM | 
9 | CCN1C(=O)c2ccccc2[S@+]([O-])c2ccc(C(=O)NCc3ccc(C#N)cc3)cc21 | 112 nM | AC50 [2]: 257 nM; AC50 [3]: 1.62 µM; Ki [5]: 23 nM; Ki [6]: 0.13 µM; Ratio [4]: 6.3; Ratio Ki [7]: 5.7
10 | CCN1C(=O)c2ccccc2[S+]([O-])c2ccc(C(=O)N(C)Cc3ccc(OC)cc3)cc21 (racemic) | > 77000 nM | 
11 | CN1C(=O)c2ccccc2[S+]([O-])c2ccc(C(=O)NCCc3cccs3)cc21 (racemic) | 89 nM | AC50 [2]: 913 nM; AC50 [3]: 20.4 µM; Ki [5]: 190 nM; Ki [6]: 9.2 µM
12 | CCN1C(=O)c2ccccc2[S+]([O-])c2ccc(C(=O)NCc3ccc(C(C)(C)C)cc3)cc21 (racemic) | 353 nM | 
13 | CCN1C(=O)c2ccccc2[S+]([O-])c2ccc(C(=O)NCc3ccc(S(C)(=O)=O)cc3)cc21 (racemic) | 353 nM | 
14 | CCN1C(=O)c2ccccc2[S+]([O-])c2ccc(NC(=O)Cc3ccc(F)cc3)cc21 (racemic) | 223 nM | 

Further lines, with some results ahead:

Row | AC50 [1] | SMILES | other results
15 | 281 nM | CN1C(=O)c2ccccc2[S+]([O-])c2ccc(C(=O)NCc3cccnc3)cc21 (racemic) | 
16 | 4460 nM | CCN1C(=O)c2ccccc2[S+]([O-])c2ccc(C(=O)NCc3ccccc3OC)cc21 (racemic) | 
17 | 445 nM | CCN1C(=O)c2ccccc2[S+]([O-])c2ccc(C(=O)NCc3ccccc3)cc21 (racemic) | 
18 | 11200 nM | CN1C(=O)c2ccccc2[S+]([O-])c2ccc(C(=O)NCc3ccccn3)cc21 (racemic) | 
19 | 353 nM | CN1C(=O)c2ccccc2[S+]([O-])c2ccc(C(=O)NCc3ccc(F)cc3)cc21 (racemic) | 
20 | 280 nM | CN1C(=O)c2ccccc2[S@+]([O-])c2ccc(C(=O)NCc3ccc(Cl)cc3)cc21 | AC50 [2]: 2890 nM; AC50 [3]: 10.2 µM; Ratio [4]: 4.5
21 | 177 nM | CCN1C(=O)c2ccccc2[S+]([O-])c2ccc(C(=O)NCc3ccc(C)cc3)cc21 (racemic) | 
22 | 445 nM | CN1C(=O)c2ccccc2[S@+]([O-])c2ccc(C(=O)NCc3cccnc3)cc21 | AC50 [2]: 2890 nM; AC50 [3]: 14.5 µM; Ki [5]: 310 nM; Ki [6]: 21 µM; Ratio [4]: 5; Ratio Ki [7]: 70
23 | 71 nM | CN1C(=O)c2ccccc2[S+]([O-])c2ccc(C(=O)NCc3ccc(Br)cc3)cc21 (racemic) | 
24 | 89 nM | CCN1C(=O)c2ccccc2[S+]([O-])c2ccc(C(=O)NCc3ccc(F)cc3)cc21 (racemic) | 
25 | 112 nM | COc1ccc(CNC(=O)c2ccc3c(c2)N(C)C(=O)c2ccccc2[S+]3[O-])cc1 (racemic) | 
26 | 887 nM | CCN1C(=O)c2ccccc2[S+]([O-])c2ccc(C(=O)Nc3ccccc3)cc21 (racemic) | 
27 | 223 nM | CN1C(=O)c2ccccc2[S+]([O-])c2ccc(C(=O)NCc3ccccc3)cc21 (racemic) | 
